Holding throughout (type): cell-based, HEK293
The target of assay [1] is T1, Melanocortin receptor 5 (Mus musculus, UniProt P41149). As to the kind of experiment: Effective concentration against mouse melanocortin receptor-5 expressed in 293 HEK cells. Summed up: (§1)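 LacZ reporter-gene activation assay in HEK293 cells expressing human MC3, human MC4 or mouse MC5 receptor. Dose-response curves run up to 30 µM. EC50 reported as -log(EC50) (M) with 95% confidence ranges. Incomplete or absent curves at 30 µM were not assigned values.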

The target in assay [2] is T1, Melanocortin receptor 5. In words: Displacement of [125I]NDP-MSH from mouse melanocortin receptor-5 expressed in 293 HEK cells. In outline: (§2)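 Radioligand competition with [125I]-NDP-MSH on HEK293 cells expressing human MC3, human MC4 or mouse MC5 receptor. Ligands up to 30 µM. IC50 reported as -log(IC50) (M) with 95% confidence ranges. Ligands without activation activity were tested only at a single 30 µM concentration.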
For orientation: Loss of bound radioactivity is the signal in a displacement assay; it reports binding, not function.

For assay [3], the target named is T2, Melanocortin receptor 4 (Homo sapiens, UniProt P32245). As to the kind of experiment: Displacement of [125I]NDP-MSH from human melanocortin receptor-4 expressed in 293 HEK cells. Summed up:
as §2

Assay [4] has as its target T2, Melanocortin receptor 4. As to the kind of experiment: Effective concentration against human melanocortin receptor-4 expressed in 293 HEK cells. In outline: as §1
Assay [5] deals with T3, Melanocortin receptor 3 (Homo sapiens, UniProt P41968). As to the kind of experiment: Displacement of [125I]NDP-MSH from human melanocortin receptor-3 expressed in 293 HEK cells. Summed up:
as §2

Assay [6] deals with T3, Melanocortin receptor 3. As to the kind of experiment: Effective concentration against human melanocortin receptor-3 expressed in 293 HEK cells. Summed up:
as §1

T2 sequence (P32245 whole entry): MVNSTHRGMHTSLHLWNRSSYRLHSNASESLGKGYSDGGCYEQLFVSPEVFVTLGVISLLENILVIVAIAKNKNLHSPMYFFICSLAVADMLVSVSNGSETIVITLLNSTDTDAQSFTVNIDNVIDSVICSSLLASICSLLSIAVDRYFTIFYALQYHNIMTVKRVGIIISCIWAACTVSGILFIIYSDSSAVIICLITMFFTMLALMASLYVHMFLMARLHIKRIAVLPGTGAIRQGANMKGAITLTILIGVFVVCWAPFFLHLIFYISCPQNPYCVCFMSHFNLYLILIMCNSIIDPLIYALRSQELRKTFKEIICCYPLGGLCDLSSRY
T1 sequence (P41149 whole entry): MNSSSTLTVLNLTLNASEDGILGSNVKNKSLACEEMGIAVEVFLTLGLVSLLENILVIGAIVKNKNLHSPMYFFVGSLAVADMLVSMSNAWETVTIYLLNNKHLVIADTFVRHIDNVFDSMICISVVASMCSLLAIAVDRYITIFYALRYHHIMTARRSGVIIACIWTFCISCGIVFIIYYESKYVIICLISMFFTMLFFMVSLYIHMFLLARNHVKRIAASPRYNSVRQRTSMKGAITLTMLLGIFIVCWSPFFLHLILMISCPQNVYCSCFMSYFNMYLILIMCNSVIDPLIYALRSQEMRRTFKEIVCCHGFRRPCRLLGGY
T3 sequence (P41968 whole entry): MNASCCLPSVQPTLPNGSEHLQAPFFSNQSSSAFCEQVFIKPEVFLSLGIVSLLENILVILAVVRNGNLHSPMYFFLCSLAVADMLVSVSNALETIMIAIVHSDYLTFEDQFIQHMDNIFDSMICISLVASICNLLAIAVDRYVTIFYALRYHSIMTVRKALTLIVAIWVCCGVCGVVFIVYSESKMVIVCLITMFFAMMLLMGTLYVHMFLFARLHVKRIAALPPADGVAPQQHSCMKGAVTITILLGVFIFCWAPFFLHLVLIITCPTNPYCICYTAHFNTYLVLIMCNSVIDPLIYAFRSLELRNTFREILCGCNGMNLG

The EC50 is the concentration that produces a half-maximal response. The term IC50 denotes the point on the concentration scale where inhibition reaches its midpoint. Lower therefore signals higher potency. With `CCCC[C@H](NC(C)=O)C(=O)NCC(=O)N[C@@H](CCCCN)C(=O)N[C@H](Cc1ccccc1)C(=O)N(CCCCNC(=N)N)CC(=O)N(CCc1c[nH]c2ccccc12)CC(=O)NCC(N)=O`, the EC50 was 12.6 nM at Melanocortin receptor 5 [1], 251 nM on Melanocortin receptor 4 [4] and 501 nM at Melanocortin receptor 3 [6]. Moreover, the IC50 at Melanocortin receptor 5 [2] was 501 nM; on Melanocortin receptor 4 [3] it was 158 nM; at Melanocortin receptor 3 [5], 631 nM.

Turning to `CCCC[C@H](NC(C)=O)C(=O)NCC(=O)N[C@@H](CCCCN)C(=O)N[C@H](Cc1ccccc1)C(=O)N(CCCNC(=N)N)CC(=O)N(CC(=O)NCC(N)=O)Cc1c[nH]c2ccccc12`, the EC50 at Melanocortin receptor 5 [1] is 100 nM; on Melanocortin receptor 4 [4], 158 nM; at Melanocortin receptor 3 [6], 631 nM. Moreover, the IC50 is 2000 nM on Melanocortin receptor 5 [2], 316 nM on Melanocortin receptor 4 [3] and 5010 nM at Melanocortin receptor 3 [5].

Consider `CCCC[C@H](NC(C)=O)C(=O)NCC(=O)N(CCCCN)CC(=O)NC(Cc1ccccc1)C(=O)N(CCCNC(=N)N)CC(=O)N(CCc1c[nH]c2ccccc12)CC(=O)NCC(N)=O` (single isomer, unassigned), for which the EC50 at Melanocortin receptor 5 [1] is 1000 nM; on Melanocortin receptor 4 [4], 398 nM; on Melanocortin receptor 3 [6], 3980 nM. The IC50 on Melanocortin receptor 5 [2] was 1580 nM; on Melanocortin receptor 4 [3], 501 nM; at Melanocortin receptor 3 [5], 3980 nM.
